We go through 2 compounds from ChEMBL document CHEMBL3526095, “Characterization of the in vitro and in vivo metabolism and disposition and cytochrome P450 inhibition/induction profile of saxagliptin in human” (Drug Metab Dispos, 2012).

Structures are written as SMILES. A value given as a limit tells only on which side of the number the result lay.

Data set [1] is described as follows: Oral bioavailability in dog. The format is ADME, organism-based, Canis lupus familiaris. The following applies: in vivo.
Data set [2] concerns Hepatocyte. The data set can be described thus: Cytotoxicity against human hepatocytes assessed as change in morphological integrity up to 25 uM. The class given is cell-based.
In data set [3] the test system is Hepatocyte. The experiment in a line: Induction of CYP2B6 mRNA expression in human hepatocytes assessed as bupropion hydroxylation up to 25 uM by LC-MS/MS analysis. The format is ADME, cell-based. In outline:
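Freshly isolated primary human hepatocytes from three donors were dosed once daily for 3 consecutive days at 0.2, 1, 5 and 25 µM, with 0.1% DMSO as vehicle control and phenobarbital 1000 µM as the CYP2B6 inducer control. Microsomes were then incubated with 250 µM bupropion at 0.02 mg/ml protein, and metabolite formed was measured by LC-MS/MS. Fold induction is relative to DMSO.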

Data set [4] is described as follows: Drug metabolism in human liver microsomes assessed as compound turnover at 10 uM after 1 hr by LC-MS/MS analysis in presence of NADPH. The format is ADME. As to conditions: read-out: Drug metabolism; call rule not given here. In outline: (§1)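 Pooled HLM at 1 mg/ml protein, incubated with 10 µM [14C]saxagliptin and 1 mM NADPH in 100 mM phosphate buffer pH 7.4 at 37°C for 60 min. Quenched with ice-cold acetonitrile; supernatant analysed by LC-MS/MS and off-line radioanalysis.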

For data set [5], the system named is Hepatocyte. The data set can be described thus: Induction of CYP3A4 mRNA expression in human hepatocytes assessed as testosterone 6beta-hydroxylation up to 25 uM by LC-MS/MS analysis. The format is ADME, cell-based. In short, it runs like this:
(§2)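 Primary hepatocytes from three donors treated once daily for 3 days: saxagliptin 0.2–25 µM, M2 0.2–100 µM, 0.1% DMSO as vehicle. Microsomal activity assayed by LC-MS/MS: phenacetin 100 µM with 0.02 mg/ml protein (CYP1A2), bupropion 250 µM with 0.02 mg/ml (CYP2B6), testosterone 200 µM with 0.01 mg/ml (CYP3A4). mRNA measured by TaqMan qPCR as 2^ΔCT relative to endogenous control and DMSO.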

Data set [6] is described as follows: Oral bioavailability in monkey. The format is ADME, organism-based, Macaca mulatta. As to conditions: rhesus monkey, in vivo.
For data set [7], the system named is Hepatocyte. The experiment in a line: Cytotoxicity against human hepatocytes up to 25 uM by lactate dehydrogenase assay. The class given is cell-based.
The nature of data set [8]: Drug metabolism in human assessed as parent compound level in feces at 50 mg, po after up to 168 hrs by LC-MS/MS analysis. The class given is ADME, organism-based. The following applies: read-out: Drug metabolism.
The target in data set [9] is T1, Cytochrome P450 2A6 (Homo sapiens, UniProt P11509).
T1 sequence (P11509 whole entry): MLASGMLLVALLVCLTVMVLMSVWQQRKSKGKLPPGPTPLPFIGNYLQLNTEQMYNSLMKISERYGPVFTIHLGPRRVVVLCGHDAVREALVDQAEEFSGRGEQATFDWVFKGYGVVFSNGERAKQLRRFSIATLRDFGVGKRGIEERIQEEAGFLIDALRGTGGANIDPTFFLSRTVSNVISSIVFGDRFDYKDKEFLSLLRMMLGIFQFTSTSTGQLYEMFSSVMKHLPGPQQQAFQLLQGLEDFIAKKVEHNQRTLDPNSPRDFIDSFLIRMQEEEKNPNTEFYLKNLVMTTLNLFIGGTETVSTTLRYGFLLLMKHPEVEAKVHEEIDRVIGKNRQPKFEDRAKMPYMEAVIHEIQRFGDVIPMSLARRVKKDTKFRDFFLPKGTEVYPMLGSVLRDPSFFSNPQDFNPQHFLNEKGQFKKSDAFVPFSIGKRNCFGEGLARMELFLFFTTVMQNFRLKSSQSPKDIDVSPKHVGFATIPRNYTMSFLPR
The experiment in a line: Inhibition of CYP2A6 in human liver microsomes assessed as coumarin 7-hydroxylation after 3 mins by LC-MS/MS analysis in presence of NADPH. The class given is ADME. On the technique in general: Liver microsomes are vesicles of endoplasmic reticulum, rich in cytochrome P450 enzymes.

Data set [10] is described as follows: Drug level in human urine treated with 50 mg, po of [14C]saxagliptin up to 168 hrs by LC-MS/MS analysis. The class given is ADME, organism-based. The following applies: in vivo. In outline: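 Single 50-mg oral solution dose of [14C]saxagliptin (91.5 µCi) given to healthy male subjects after a 10-h fast. Urine collected as 0–12 h and 12–24 h pools, then in 24-h intervals to 168 h. Saxagliptin and M2 measured by validated positive-ESI LC-MS/MS with MRM; urine standard curves 25–5000 ng/ml for saxagliptin and 50–10,000 ng/ml for M2.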

Data set [11] deals with Hepatocyte. The experiment in a line: Induction of CYP1A2 mRNA expression in human hepatocytes assessed as phenacetin O-deethylation up to 100 uM by LC-MS/MS analysis. The format is ADME, cell-based. In short, it runs like this: as §2
The target of data set [12] is T2, Cytochrome P450 1A2 (Homo sapiens, UniProt P05177).
T2 sequence (P05177 whole entry): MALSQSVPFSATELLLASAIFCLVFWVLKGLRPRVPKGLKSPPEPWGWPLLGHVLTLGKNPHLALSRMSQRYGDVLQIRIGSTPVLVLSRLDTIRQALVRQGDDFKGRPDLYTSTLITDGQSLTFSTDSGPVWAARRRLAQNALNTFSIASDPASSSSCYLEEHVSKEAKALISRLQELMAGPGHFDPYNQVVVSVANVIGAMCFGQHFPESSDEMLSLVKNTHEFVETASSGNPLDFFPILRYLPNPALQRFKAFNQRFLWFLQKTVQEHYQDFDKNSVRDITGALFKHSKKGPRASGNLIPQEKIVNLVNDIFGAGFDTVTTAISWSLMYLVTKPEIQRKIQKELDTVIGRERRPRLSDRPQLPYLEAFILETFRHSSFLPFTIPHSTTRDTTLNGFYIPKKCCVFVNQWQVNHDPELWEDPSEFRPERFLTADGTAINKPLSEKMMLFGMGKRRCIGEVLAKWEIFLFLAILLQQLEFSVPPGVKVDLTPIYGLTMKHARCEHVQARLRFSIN
The experiment in a line: Inhibition of CYP1A2 in human liver microsomes assessed as phenacetin O-deethylation after 3 mins by LC-MS/MS analysis in presence of NADPH. The format is ADME.

Data set [13] concerns the target T1, Cytochrome P450 2A6. The experiment in a line: Inhibition of CYP2A6 in human liver microsomes assessed as coumarin 7-hydroxylation preincubated for 15 mins by LC-MS/MS analysis in presence of NADPH. The format is ADME.
In data set [14] the test system is Hepatocyte. The experiment in a line: Induction of CYP3A4 mRNA expression in human hepatocytes assessed as testosterone 6beta-hydroxylation up to 100 uM by LC-MS/MS analysis. The class given is ADME, cell-based. In outline: as §2
The subject of data set [15] is Hepatocyte. The data set can be described thus: Cytotoxicity against human hepatocytes assessed as change in morphological integrity up to 100 uM. The class given is cell-based.
In data set [16] the target is T3, Cytochrome P450 3A4 (Homo sapiens, UniProt P08684). The experiment in a line: Inhibition of CYP3A4 in human liver microsomes assessed as midazolam 1'-hydroxylation preincubated for 15 mins by LC-MS/MS analysis. The class given is ADME.
T3 sequence (P08684 whole entry): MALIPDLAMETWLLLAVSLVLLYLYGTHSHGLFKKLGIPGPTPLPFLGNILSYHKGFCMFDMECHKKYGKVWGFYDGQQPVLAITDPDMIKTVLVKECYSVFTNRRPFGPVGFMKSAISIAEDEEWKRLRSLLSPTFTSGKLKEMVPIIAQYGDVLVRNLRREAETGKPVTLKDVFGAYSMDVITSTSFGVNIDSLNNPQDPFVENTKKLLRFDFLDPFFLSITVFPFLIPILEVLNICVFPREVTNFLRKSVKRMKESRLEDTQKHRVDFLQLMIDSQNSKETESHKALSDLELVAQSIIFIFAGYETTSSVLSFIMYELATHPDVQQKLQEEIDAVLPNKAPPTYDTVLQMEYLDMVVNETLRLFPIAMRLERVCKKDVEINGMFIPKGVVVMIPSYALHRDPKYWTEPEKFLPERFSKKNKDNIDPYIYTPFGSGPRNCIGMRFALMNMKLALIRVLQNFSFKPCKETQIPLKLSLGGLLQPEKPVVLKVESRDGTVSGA
The next data set deals with Liver microsome. The data set can be described thus: Drug level in human liver microsomes treated with 10 uM of [14C]saxagliptin after 1 hr by LC-MS/MS analysis in presence of NADPH. The class given is ADME. In outline:
as §1

Data set [17] deals with T3, Cytochrome P450 3A4. The experiment in a line: Inhibition of CYP3A4 in human liver microsomes assessed as testosterone 6beta-hydroxylation preincubated for 15 mins by LC-MS/MS analysis in presence of NADPH. The class given is ADME.
Data set [18] deals with Hepatocyte. The experiment in a line: Induction of CYP2B6 mRNA expression in human hepatocytes assessed as bupropion hydroxylation up to 100 uM by LC-MS/MS analysis. The class given is ADME, cell-based. In short, it runs like this:
as §2

Data set [19] deals with Hepatocyte. The data set can be described thus: Cytotoxicity against human hepatocytes up to 100 uM by lactate dehydrogenase assay. The class given is cell-based.
Data set [20] deals with T2, Cytochrome P450 1A2. The data set can be described thus: Inhibition of CYP1A2 in human liver microsomes assessed as phenacetin O-deethylation preincubated for 15 mins by LC-MS/MS analysis in presence of NADPH. The class given is ADME.

One may read the bioavailability as the share of a dose that reaches the circulation, judged against a reference dose that is usually intravenous. Turning to `N#C[C@@H]1C[C@@H]2C[C@@H]2N1C(=O)[C@@H](N)C12CC3CC(CC(O)(C3)C1)C2` [SAXAGLIPTIN ANHYDROUS], the bioavailability in [1] is 76%; in [6], 51%. The Activity result is “Non-toxic” in the data set on Hepatocyte [2], “Not Active” in the data set on Hepatocyte [3], “Not Active” in the data set with Hepatocyte [5] and “Non-toxic” in the data set on Hepatocyte [7]. The metabolised at 1 h, 10 µM in data set [4] worked out at 32%. Further, in data set [8], the dose excreted at 168 h amounted to 0.5%.

Usually IC50 stands for the concentration that gives 50% inhibition. For the compound `N#C[C@@H]1C[C@@H]2C[C@@H]2N1C(=O)[C@@H](N)C12CC3CC(O)(CC(O)(C3)C1)C2`, the IC50 at Cytochrome P450 2A6 [9], on Cytochrome P450 1A2 [12], at Cytochrome P450 2A6 [13], at Cytochrome P450 3A4 [16], on Cytochrome P450 3A4 [17] and on Cytochrome P450 1A2 [20] was over 200 µM each time. Moreover, the Drug metabolism result (in [10]; in the data set on Liver microsome) was “metabolite_detected” throughout. Besides, the Activity entry is reported as “Not Active” in the data set with Hepatocyte [11]; “Not Active” in the data set with Hepatocyte [14]; “Non-toxic” in the data set on Hepatocyte [15]; “Not Active” with Hepatocyte [18]; “Non-toxic” with Hepatocyte [19].
